High-throughput results from PubChem.
PGC1a acetyl inh = inhibitors of PGC1a acetylation signal, primary screen, cell-based, U2OS, AlphaScreen, inhibitor mode. AID 651687, 2012. AlphaScreen anti-acetyl-lysine; with virally co-expressed GCN5 acetyltransferase. actives 0.17% (n = 350,000). inhibition, % at 15.6 µM;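 active means every replicate shows inhibition of at least 40%; inconclusive means mean inhibition at least 40% but some replicate below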;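 further: 0% = neutral control wells and 100% = positive control wells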
DENV2 CPE rescue = inhibitors of DENV2 cytopathic effect, primary screen, cell-based, plate reader, single concentration; CPE inhibition, % at 9.99 µM; DENV2-infected cells, cytopathic effect rescue; actives 1.7% (n = 350,000); in the data active means CPE inhibition above about 20%, passing the limit was not always enough; inconclusive means no clear call, values can overlap the other calls; tested in BHK-21 cells;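 further: 0% = median of neutral control wells and 100% = median of positive control wells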
Statin myotox sup = suppressors of statin myotoxicity in C2C12 myotubes, primary screen, cell-based, single point, plate reader | C2C12 myotubes + simvastatin, ATP luminescence, 48 h; scaled: DMSO 0, geranylgeraniol control 100 | rescue of ATP level, % at 7.49 µM | actives 0.78% (n = 330,000);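 active means mean ATP rescue above about 67%, or every replicate alone reaching that limit, limit read from the data, passing the limit was not always enough; inconclusive means no clear call, values can overlap the other calls; inactive means mean under the limit and some replicate under it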;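 further: myotubes were challenged with 10 µM simvastatin during compound exposure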
SIRT5 inh = SIRT5 desuccinylase inhibitors, primary screen, biochemical, fluorescence imaging, single point, set 5; actives 1.1% (n = 330,000); AID 652115, 2013; Purified SirT5, succinyl-peptide AMC, trypsin-coupled fluorescence; NAD-dependent protein deacylase sirtuin-5, mitochondrial (Homo sapiens), Q9NXA8; inhibition, % at 15 µM; in the data active means inhibition above about 15%; inconclusive means no clear call, values can overlap the other calls
Target sequence (Q9NXA8 whole entry, looked up): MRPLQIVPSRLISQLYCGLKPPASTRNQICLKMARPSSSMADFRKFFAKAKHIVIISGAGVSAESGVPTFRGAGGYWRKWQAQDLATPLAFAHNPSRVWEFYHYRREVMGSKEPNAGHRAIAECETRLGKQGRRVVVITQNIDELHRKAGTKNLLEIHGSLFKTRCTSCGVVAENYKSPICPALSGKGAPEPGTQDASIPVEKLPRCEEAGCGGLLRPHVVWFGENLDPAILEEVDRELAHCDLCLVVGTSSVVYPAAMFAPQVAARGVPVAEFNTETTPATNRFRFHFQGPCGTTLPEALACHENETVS
S100A4 inh HTS = inhibitors of S100A4-myosin IIA peptide binding, primary screen, biochemical, fluorescence polarization, TAMRA-MyoIIA peptide | Protein S100-A4 (Homo sapiens), P26447 | inhibition, % at 10.7 µM | actives 0.14% (n = 360,000) | AID 652163, 2013;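 active means mean inhibition of at least 70% across replicates, with every replicate also reaching that level; inconclusive means mean inhibition reaches 70% but some replicates fall short; inactive means mean inhibition below 70%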
Target sequence (P26447 whole entry, looked up): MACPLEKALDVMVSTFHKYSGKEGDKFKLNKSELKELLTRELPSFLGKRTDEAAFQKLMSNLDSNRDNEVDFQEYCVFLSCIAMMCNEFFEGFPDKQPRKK
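Material: S100A4 monomer protein / Buffer or medium: 50 mM HEPES pH 7.2, 10 mM CaCl2, 100 mM KCl / Times: 5 min incubation before reading / Benchmarks: neutral control DMSO, positive control TFP / Reagent: labelled myosin peptide probe, 5 nM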
Active calls of the source: *. Sampled rows, rich in hits. Any-hit rate of the full collection: about 2.9%.

What do the screens show for `Cc1cc(Cl)ccc1OC(C)C(=O)Nc1cccc(S(=O)(=O)N2CCOCC2)c1` (stereo unspecified)?
PGC1a acetyl inh: -13.1; DENV2 CPE rescue: 0.0; Statin myotox sup: 3.2; S100A4 inh HTS: -0.9

Results for C[C@H](CO)N1C[C@H](C)[C@@H](CN(C)Cc2ccc3c(c2)OCO3)Oc2ccc(NS(=O)(=O)c3cn(C)cn3)cc2CC1=O ?
PGC1a acetyl inh: -4.0; DENV2 CPE rescue: 45.4*; Statin myotox sup: 33.1

Results for COc1ccc(S(=O)(=O)N(C)C[C@H]2OCCCC[C@@H](C)Oc3ccc(NS(=O)(=O)c4ccc(F)cc4)cc3C(=O)N([C@@H](C)CO)C[C@@H]2C)cc1 ?
PGC1a acetyl inh: 3.7; DENV2 CPE rescue: -4.0; Statin myotox sup: -0.1; SIRT5 inh: 22.5*; S100A4 inh HTS: -12.9

What do the screens show for `O=C(CNC(=O)c1ccccc1F)NCCN1C(=O)S/C(=C\c2ccccc2Cl)C1=O`?
DENV2 CPE rescue: 81.0*; SIRT5 inh: -1.4; S100A4 inh HTS: -3.0

What do the screens show for `COc1cc(/C=N/NC(=O)c2cc(-c3ccccc3Cl)nc3ccccc23)cc(OC)c1O`?
PGC1a acetyl inh: 4.8; DENV2 CPE rescue: 6.9; SIRT5 inh: -1.6; S100A4 inh HTS: 0.1

How did CO[C@H]1CC[C@H]2CCN(C)C(=O)C[C@H](c3ccccc3)CN(C)C(=O)c3cccc(C#N)c3OC[C@@H]1O2 do in these assays?
DENV2 CPE rescue: 8.3; Statin myotox sup: -7.9; SIRT5 inh: -0.8; S100A4 inh HTS: -1.1

How did C[C@@H]1CCCCO[C@@H](CN(C)S(C)(=O)=O)[C@@H](C)CN([C@H](C)CO)C(=O)c2cc(NC(=O)c3ccccc3)ccc2O1 do in these assays?
PGC1a acetyl inh: 16.5; DENV2 CPE rescue: 84.9*; Statin myotox sup: -4.3; SIRT5 inh: 2.3; S100A4 inh HTS: -5.9

Results for C[C@H](CO)N1C[C@H](C)[C@H](CN(C)CC2CCCCC2)OCCCC[C@H](C)Oc2ccc(NC(=O)Nc3ccc4c(c3)OCO4)cc2C1=O ?
PGC1a acetyl inh: -11.4; DENV2 CPE rescue: -18.3; Statin myotox sup: -51.3; SIRT5 inh: -1.3; S100A4 inh HTS: -54.0

How did C[C@@H]1CN([C@H](C)CO)C(=O)Cc2cc(NS(=O)(=O)c3cn(C)cn3)ccc2O[C@@H]1CN(C)Cc1ccc(-c2ccccc2)cc1 do in these assays?
PGC1a acetyl inh: -5.2; DENV2 CPE rescue: 4.7; Statin myotox sup: 82.0*; SIRT5 inh: -0.4; S100A4 inh HTS: 4.6

What do the screens show for `COc1ccc(NC(=O)N2CC(=O)N3[C@@H](CO)[C@H](c4ccc(-c5ccc(C)cc5)cc4)[C@@H]3C2)cc1`?
PGC1a acetyl inh: -17.0; DENV2 CPE rescue: 11.3; SIRT5 inh: -2.2; S100A4 inh HTS: 5.9

What do the screens show for `C[C@@H]1CN([C@@H](C)CO)C(=O)Cc2cc(NC(=O)NC3CCCCC3)ccc2O[C@H]1CN(C)C(=O)NC1CCCCC1`?
PGC1a acetyl inh: 3.5; DENV2 CPE rescue: 11.1; Statin myotox sup: -3.5; SIRT5 inh: 11.2; S100A4 inh HTS: -1.7

What do the screens show for `C[C@@H]1CN([C@H](C)CO)C(=O)c2cccc(NC(=O)c3ccncc3)c2O[C@H]1CN(C)Cc1ccc(C(=O)Nc2ccccc2N)cc1`?
PGC1a acetyl inh: 13.0; DENV2 CPE rescue: 12.7; SIRT5 inh: 5.8; S100A4 inh HTS: -8.0

Results for COc1ccc(NC(=O)CN(C)C(=O)CCSc2ccc(C)cc2)cc1 ?
DENV2 CPE rescue: 61.9*; Statin myotox sup: -6.0; SIRT5 inh: -2.7; S100A4 inh HTS: -0.4

Results for O=C(C[C@H]1C[C@@H]2c3cc(NC(=O)c4cccnc4)ccc3O[C@@H]2[C@H](CO)O1)NC1CCCC1 ?
PGC1a acetyl inh: -2.6; DENV2 CPE rescue: 8.7; SIRT5 inh: -2.4; S100A4 inh HTS: -4.1

Results for CCC[N+](CC#Cc1ccccc1)(CCC)CC(=O)c1ccc(Cl)cc1 ?
DENV2 CPE rescue: 45.8*; S100A4 inh HTS: -4.2

What do the screens show for `COc1ccc(C#Cc2ccc3c(c2)O[C@@H](CN(C)C(=O)CN2CCOCC2)[C@H](C)CN([C@H](C)CO)S3(=O)=O)cc1`?
PGC1a acetyl inh: 1.4; Statin myotox sup: 11.9

What do the screens show for `COc1ccc(S(=O)(=O)N2C[C@@H](O)COC[C@H]3O[C@@H](CC(=O)NCc4ccc(Cl)c(Cl)c4)CC[C@@H]32)cc1`?
PGC1a acetyl inh: -21.7; DENV2 CPE rescue: -1.4; Statin myotox sup: 2.2; SIRT5 inh: 5.5; S100A4 inh HTS: 6.0

Results for C#CCOCCOCCOCCNc1nc(N2CCN(C(=O)CCCCCCCCCCNC(=O)Cn3cc(CCCCCN)nn3)CC2)nc(N2CCN(C(=O)CCCCCCCCCCNC(=O)[C@@H]([C@H](C)O)n3cc(C)nn3)CC2)n1 ?
PGC1a acetyl inh: -4.5; Statin myotox sup: -9.5

Results for COc1ccc(CN(C)C[C@@H]2Oc3c(NC(=O)Nc4ccccc4)cccc3C(=O)N([C@@H](C)CO)C[C@@H]2C)cc1 ?
PGC1a acetyl inh: 11.2; DENV2 CPE rescue: 8.8; Statin myotox sup: 15.6; SIRT5 inh: 2.6; S100A4 inh HTS: -8.0

Results for COC(=O)C1=C(C)N(Cc2ccc(Cl)cc2)C(=S)NC1c1cccc(Br)c1 (stereo unspecified) ?
DENV2 CPE rescue: -9.8; SIRT5 inh: -0.9; S100A4 inh HTS: -3.2

Results for CC(C(=O)O)n1c(C(F)(F)F)nc2ccccc21 (stereo unspecified) ?
PGC1a acetyl inh: 13.0; Statin myotox sup: 131.8*

Results for NC(=O)C(CCC(=O)c1ccc(Br)cc1)S(=O)(=O)c1ccccc1 (stereo unspecified) ?
PGC1a acetyl inh: 4.2; DENV2 CPE rescue: 31.0*; SIRT5 inh: -4.2; S100A4 inh HTS: 3.0

How did COc1ccc(S(=O)(=O)Nc2ccc3c(c2)C(=O)N([C@H](C)CO)C[C@@H](C)[C@H](CN(C)S(=O)(=O)c2ccc(F)cc2)OCCCC[C@H](C)O3)cc1 do in these assays?
PGC1a acetyl inh: -20.7; DENV2 CPE rescue: -5.5; Statin myotox sup: 158.6*; SIRT5 inh: 10.3; S100A4 inh HTS: -9.5

Results for O=C(O)Cc1ccc(Nc2cnn(C34CC5CC(CC(CC(=O)O)(C5)C3)C4)c(=O)c2Cl)cc1 ?
PGC1a acetyl inh: -1.7; DENV2 CPE rescue: -5.2; Statin myotox sup: 6.1; SIRT5 inh: 15.2*; S100A4 inh HTS: -1.4

How did CCc1ccc2cc(F)cc(F)c2n1 do in these assays?
PGC1a acetyl inh: -0.4; DENV2 CPE rescue: -3.8; Statin myotox sup: 2.5; SIRT5 inh: -4.3; S100A4 inh HTS: -3.2

How did CCC(=O)N(C)C[C@@H]1Oc2cc(/C=C/c3ccccc3)ccc2S(=O)(=O)N([C@@H](C)CO)C[C@H]1C do in these assays?
PGC1a acetyl inh: -4.2; DENV2 CPE rescue: -5.7; Statin myotox sup: 10.6; SIRT5 inh: 3.0; S100A4 inh HTS: -0.8

How did COc1ccc(CCNC2CC(=O)N(C3CCCCC3)C2=O)cc1OC (stereo unspecified) do in these assays?
PGC1a acetyl inh: 5.6; DENV2 CPE rescue: 26.5*; Statin myotox sup: 14.8; SIRT5 inh: -1.9; S100A4 inh HTS: 2.7

Results for CCS(=O)(=O)Nc1ccc2c(c1)C(=O)N(C)C[C@H](OC)[C@H](C)CN(C(=O)COC)[C@@H](C)CO2 ?
PGC1a acetyl inh: -9.1; DENV2 CPE rescue: -7.2; Statin myotox sup: -1.0; SIRT5 inh: -3.0; S100A4 inh HTS: -1.4

Results for COc1cccc(NC(=O)N(C)C[C@@H]2Oc3cc(C#CC4(O)CCCC4)ccc3S(=O)(=O)N([C@@H](C)CO)C[C@H]2C)c1 ?
PGC1a acetyl inh: -8.6; DENV2 CPE rescue: -7.8; Statin myotox sup: -34.5; SIRT5 inh: 0.1; S100A4 inh HTS: 6.7
